Converted amounts (≈) assume the structure as drawn.

The MIC99 is an inhibitory concentration at the 99% level, which refers to growth in some studies and to a panel of isolates in others. By IC90 is commonly meant the concentration at which the effect reaches the 90% level. A word on the MIC: it is the lowest concentration found to suppress growth.

In series [1] the test system is Mycobacterium tuberculosis. As to the kind of experiment: Antimycobacterial activity against Mycobacterium tuberculosis H37Rv ATCC 27294 after 28 days by two fold serial dilution method. The settings on record: H37Rv ATCC 27294, 672 h. Type of series: functional. The procedure, abridged: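 M. tuberculosis H37Rv (ATCC 27294) in vitro; MIC taken as the lowest concentration in µg/mL giving 99% growth inhibition. Determined in triplicate at pH 7.4, with standard drugs (INH, R, E, Z, Cfx) run alongside.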

Series [2] is described as follows: Selectivity index, ratio of cytotoxicity against HEK293T cells to MIC for Mycobacterium tuberculosis H37Rv ATCC 27294. Type of series: toxicity, cell-based, HEK-293T. The settings on record: human, read-out: Selectivity Index. The procedure, abridged:
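HEK-293T human embryonic kidney cells were exposed to 50 µg/mL and read by MTT as % inhibition. The index relates this cytotoxicity to the MIC against M. tuberculosis H37Rv ATCC 27294, defined as 99% growth inhibition.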

In series [3] the test system is Mycobacterium tuberculosis. As to the kind of experiment: Antimycobacterial activity against Mycobacterium tuberculosis H37Rv ATCC 27294 after 7 days by Alamar blue assay. Format: functional. Conditions: H37Rv ATCC 27294, 168 h. Background: The colour change of resazurin is a common sign of viable cells or microbes.
A short description of series [4]: Selectivity index, ratio of CC50 for African green monkey Vero cells to IC90 for Mycobacterium tuberculosis H37Rv ATCC 27294. Type of series: toxicity, cell-based. The settings on record: read-out: Selectivity Index.
The subject of another series is Staphylococcus aureus. As to the kind of experiment: Antibacterial activity against Staphylococcus aureus NRS70 after 16 to 20 hrs by two-fold serial dilution method. Format: functional.

Molecule `O=c1c2ccccc2nc(/C=C/c2ccc(F)cc2)n1-c1ccc(F)cc1` yielded an MIC99 in series [1] above 25 µg/mL.

With `COc1ccc(/C=C/c2nc3ccccc3c(=O)n2-c2ccc(C)cc2)cc1`, in series [1], the MIC99 amounted to 12.5 µg/mL (≈ 33.9 µM).

On to `CSc1ccc(-n2c(/C=C/c3ccc(OC(C)=O)cc3)nc3ccccc3c2=O)cc1`, for which, in series [1], the MIC99 amounted to 6.25 µg/mL (≈ 14.6 µM).

In turn, `COc1cc(-n2c(/C=C/c3ccc(SC)cc3)nc3ccccc3c2=O)cc(OC)c1OC` showed an MIC99 in series [1] of 0.4 µg/mL (≈ 0.869 µM). Besides, in series [2], the selectivity ratio was above 125.

As for `O=c1c2ccccc2nc(/C=C/c2ccc(Cl)cc2)n1-c1ccc(Cl)cc1`, the MIC99 in series [1] was above 25 µg/mL.

Turning to `CSc1ccc(-n2c(/C=C/c3ccco3)nc3ccccc3c2=O)cc1`, the MIC99 in series [1] was 6.25 µg/mL (≈ 17.3 µM). Further, the selectivity ratio in series [2] is above 8.

`COc1cc(-n2c(/C=C/c3cccs3)nc3ccccc3c2=O)cc(OC)c1OC` gave an MIC99 in series [1] of 6.25 µg/mL (≈ 14.9 µM). For the same molecule, in series [2], the selectivity ratio was below 8.

For the molecule `CSc1ccc(-n2c(/C=C/c3cccs3)nc3ccccc3c2=O)cc1`, the MIC99 in series [1] was found to be 6.25 µg/mL (≈ 16.6 µM). For the same molecule, the selectivity ratio in series [2] is above 8.

On to `COc1ccc(/C=C/c2nc3ccccc3c(=O)n2-c2ccccc2)cc1`, for which the MIC99 in series [1] was determined as 12.5 µg/mL (≈ 35.3 µM).

Molecule `COc1ccc(/C=C/c2nc3ccccc3c(=O)n2-c2ccc(SC)cc2)cc1` displayed an MIC99 in series [1] above 25 µg/mL.

As for `Cc1ccc(-n2c(/C=C/c3ccc(F)cc3)nc3ccccc3c2=O)cc1`, the MIC99 in series [1] was above 25 µg/mL.

Turning to `COc1cc(-n2c(/C=C/c3ccccc3)nc3ccccc3c2=O)cc(OC)c1OC`, in series [1], the MIC99 is 0.78 µg/mL (≈ 1.88 µM). Moreover, the selectivity ratio in series [2] was above 64.

In series [1], `CSc1ccc(-n2c(/C=C/c3ccccc3)nc3ccccc3c2=O)cc1` returned an MIC99 of 0.78 µg/mL (≈ 2.11 µM). Also, in series [2], the selectivity ratio was above 64.

The molecule `COc1ccc(-n2c(/C=C/c3ccc(Cl)cc3)nc3ccccc3c2=O)cc1` had an MIC99 in series [1] of 3.12 µg/mL (≈ 8.04 µM). Moreover, the selectivity ratio in series [2] is below 16.

As to `O=c1c2ccccc2nc(/C=C/c2cccs2)n1-c1ccccc1`, the MIC99 in series [1] is 3.12 µg/mL (≈ 9.46 µM). The selectivity ratio in series [2] was below 16.

Molecule `O=c1c2ccccc2nc(/C=C/c2ccc(OCc3ccccc3)cc2)n1-c1ccccc1` showed an MIC99 in series [1] of 12.5 µg/mL (≈ 29 µM).

Take `Cc1ccc(/C=C/c2nc3ccccc3c(=O)n2-c2ccc(C)cc2)cc1`: the MIC99 in series [1] is 3.12 µg/mL (≈ 8.87 µM). Besides, in series [2], the selectivity ratio is above 16.

For the molecule `COc1ccc(-n2c(/C=C/c3cccs3)nc3ccccc3c2=O)cc1`, the MIC99 in series [1] is 1.56 µg/mL (≈ 4.33 µM). In addition, the selectivity ratio in series [2] is above 32.

In turn, `O=c1c2ccccc2nc(/C=C/c2ccc(Cl)cc2)n1-c1ccccc1` displayed an MIC99 in series [1] of 12.5 µg/mL (≈ 34.8 µM).

`COc1cc(-n2c(/C=C/c3ccco3)nc3ccccc3c2=O)cc(OC)c1OC` gave an MIC99 in series [1] of 3.12 µg/mL (≈ 7.73 µM). In series [2], the selectivity ratio was above 16.

In series [1], `COc1ccc(-n2c(/C=C/c3ccccc3)nc3ccccc3c2=O)cc1` yielded an MIC99 of 1.56 µg/mL (≈ 4.4 µM). Further, the selectivity ratio in series [2] was above 32.

In turn, `COc1ccc(/C=C/c2nc3ccccc3c(=O)n2-c2ccc(OC)cc2)cc1` gave an MIC99 in series [1] of 1.56 µg/mL (≈ 4.06 µM). For the same molecule, the selectivity ratio in series [2] is above 32.

For `COc1cc(/C=C/c2nc3ccccc3c(=O)n2-c2ccccc2)cc(OC)c1OC`, the MIC99 in series [1] is 0.78 µg/mL (≈ 1.88 µM). Further, the selectivity ratio in series [2] is above 64.

Molecule `O=c1c2ccccc2nc(/C=C/c2ccccc2)n1-c1ccc(F)cc1` yielded an MIC99 in series [1] of 25 µg/mL (≈ 73 µM).

Take `Cc1ccc(/C=C/c2nc3ccccc3c(=O)n2-c2ccc(F)cc2)cc1`: the MIC99 in series [1] was determined as 6.25 µg/mL (≈ 17.5 µM). Also, the selectivity ratio in series [2] is above 8.

With `CSc1ccc(-n2c(/C=C/c3ccc(N(C)C)cc3)nc3ccccc3c2=O)cc1`, the MIC99 in series [1] was found to be 12.5 µg/mL (≈ 30.2 µM).

In turn, `COc1cc(-n2c(/C=C/c3ccc(Cl)cc3)nc3ccccc3c2=O)cc(OC)c1OC` returned an MIC99 in series [1] of 3.12 µg/mL (≈ 6.96 µM). In series [2], the selectivity ratio was above 16.

In the case of `Cc1ccc(-n2c(/C=C/c3ccccc3)nc3ccccc3c2=O)cc1`, in series [1], the MIC99 is above 25 µg/mL.

`NNC(=O)c1ccncc1` [ISONIAZID]: in series [1], the MIC99 was found to be 0.098 µg/mL (≈ 0.715 µM).

`O=c1c2ccccc2nc(/C=C/c2ccccc2)n1-c1ccc(Cl)cc1` yielded an MIC99 in series [1] of 12.5 µg/mL (≈ 34.8 µM).

In the case of `CO[C@H]1/C=C/O[C@@]2(C)Oc3c(C)c(O)c4c(O)c(c(/C=N/N5CCN(C)CC5)c(O)c4c3C2=O)NC(=O)/C(C)=C\C=C\[C@H](C)[C@H](O)[C@@H](C)[C@@H](O)[C@@H](C)[C@H](OC(C)=O)[C@@H]1C` [RIFAMPIN], the MIC99 in series [1] turned out to be 0.197 µg/mL (≈ 0.239 µM).

In series [1], `O=c1c2ccccc2nc(/C=C/c2ccc(Cl)cc2)n1-c1ccc(F)cc1` yielded an MIC99 of 12.5 µg/mL (≈ 33.2 µM).

Take `O=c1c2ccccc2nc(/C=C/c2ccc([N+](=O)[O-])o2)n1-c1cccc(O)c1`: in series [3], it took 1.02 µg/mL (≈ 2.72 µM) to reach the 90% level (IC90). Further, the selectivity ratio in series [4] is above 14.7.

In turn, `NC(=O)c1cnccn1` [PYRAZINAMIDE] yielded an MIC99 in series [1] of 6.25 µg/mL (≈ 50.8 µM).

In the series on Staphylococcus aureus, `N#Cc1ccc(/C=C/c2nc3ccccc3c(=O)n2-c2cccc(C(=O)O)c2)cc1` showed an MIC of 2 µg/mL (≈ 5.08 µM).

In turn, `Cc1ccc(-n2c(/C=C/c3ccc(Cl)cc3)nc3ccccc3c2=O)cc1` showed an MIC99 in series [1] of 25 µg/mL (≈ 67.1 µM).

In the case of `CSc1ccc(-n2c(/C=C/c3ccc(Cl)cc3)nc3ccccc3c2=O)cc1`, the MIC99 in series [1] is 12.5 µg/mL (≈ 30.9 µM).

In series [1], `CSc1ccc(-n2c(/C=C/c3ccc(F)cc3)nc3ccccc3c2=O)cc1` had an MIC99 of 12.5 µg/mL (≈ 32.2 µM).

As to `O=c1c2ccccc2nc(/C=C/c2ccc(F)cc2)n1-c1ccc(Cl)cc1`, the MIC99 in series [1] is 6.25 µg/mL (≈ 16.6 µM). Also, the selectivity ratio in series [2] is above 8.

In the case of `COc1cc(-n2c(/C=C/c3ccc(F)cc3)nc3ccccc3c2=O)cc(OC)c1OC`, the MIC99 in series [1] came to 6.25 µg/mL (≈ 14.5 µM). Also, the selectivity ratio in series [2] is above 8.

`O=c1c2ccccc2nc(/C=C/c2ccccc2)n1-c1ccccc1`: the MIC99 in series [1] turned out to be 3.12 µg/mL (≈ 9.63 µM). For the same molecule, the selectivity ratio in series [2] was above 16.

`O=c1c2ccccc2nc(/C=C/c2ccc(F)cc2)n1-c1ccccc1` displayed an MIC99 in series [1] of 25 µg/mL (≈ 73 µM).

For `O=c1c2ccccc2nc(/C=C/c2ccc([N+](=O)[O-])o2)n1CCCO`, the IC90 in series [3] was below 0.1 µg/mL. Besides, the selectivity ratio in series [4] was above 150.

In the case of `O=c1c2ccccc2nc(/C=C/c2ccc(F)cc2)n1-c1ccc(Br)cc1`, the MIC99 in series [1] was found to be 6.25 µg/mL (≈ 14.8 µM).

On to `COc1cc(/C=C/c2nc3ccccc3c(=O)n2-c2ccc(SC)cc2)cc(OC)c1OC`, for which, in series [1], the MIC99 is above 25 µg/mL.

On to `O=c1c2ccccc2nc(/C=C/c2ccccc2)n1-c1ccc(Br)cc1`, for which the MIC99 in series [1] was determined as 6.25 µg/mL (≈ 15.5 µM). Further, the selectivity ratio in series [2] was above 8.

`CSc1ccc(/C=C/c2nc3ccccc3c(=O)n2-c2ccccc2)cc1`: the MIC99 in series [1] stood at 3.12 µg/mL (≈ 8.44 µM). The selectivity ratio in series [2] was below 16.

Regarding `COc1ccc(-n2c(/C=C/c3ccco3)nc3ccccc3c2=O)cc1`, in series [1], the MIC99 was determined as 6.25 µg/mL (≈ 18.1 µM). The selectivity ratio in series [2] was below 8.

Molecule `O=c1c2ccccc2nc(/C=C/c2ccco2)n1-c1ccccc1` displayed an MIC99 in series [1] of 12.5 µg/mL (≈ 39.8 µM).

Consider `O=c1c2ccccc2nc(/C=C/c2ccc(Cl)cc2)n1-c1ccc(Cc2ccccc2)cc1`, for which, in series [1], the MIC99 was 3.12 µg/mL (≈ 6.96 µM).

`COc1ccc(/C=C/c2nc3ccccc3c(=O)n2-c2cc(OC)c(OC)c(OC)c2)cc1`: the MIC99 in series [1] is 12.5 µg/mL (≈ 28.1 µM).

In series [1], `CC[C@@H](CO)NCCN[C@@H](CC)CO` [ETHAMBUTOL] gave an MIC99 of 1.56 µg/mL (≈ 7.64 µM).

Regarding `O=c1c2ccccc2nc(/C=C/c2c(O)cccc2O)n1-c1ccccc1`, the MIC99 in series [1] was 6.25 µg/mL (≈ 17.5 µM). For the same molecule, the selectivity ratio in series [2] is above 8.

The record behind these values is ChEMBL document CHEMBL3804827, “Synthesis, biological evaluation and structure-activity relationship of 2-styrylquinazolones as anti-tubercular agents” (Bioorg Med Chem Lett, 2016).
